The results in this text go back to ChEMBL document CHEMBL1132974 (J Med Chem, 2000).

For test [1], the target named is Histamine H1 receptor (Rattus norvegicus) (UniProt P31390). Put plainly: The compound was evaluated for intrinsic activity in relaxed rat aortic rings with intact endothelium, submaximally precontracted with 15.8 nM U-46,619. The class given is functional, tissue-based. Details: unit not given here. Conditions: Aorta.
Target sequence in this assay (P31390 whole entry): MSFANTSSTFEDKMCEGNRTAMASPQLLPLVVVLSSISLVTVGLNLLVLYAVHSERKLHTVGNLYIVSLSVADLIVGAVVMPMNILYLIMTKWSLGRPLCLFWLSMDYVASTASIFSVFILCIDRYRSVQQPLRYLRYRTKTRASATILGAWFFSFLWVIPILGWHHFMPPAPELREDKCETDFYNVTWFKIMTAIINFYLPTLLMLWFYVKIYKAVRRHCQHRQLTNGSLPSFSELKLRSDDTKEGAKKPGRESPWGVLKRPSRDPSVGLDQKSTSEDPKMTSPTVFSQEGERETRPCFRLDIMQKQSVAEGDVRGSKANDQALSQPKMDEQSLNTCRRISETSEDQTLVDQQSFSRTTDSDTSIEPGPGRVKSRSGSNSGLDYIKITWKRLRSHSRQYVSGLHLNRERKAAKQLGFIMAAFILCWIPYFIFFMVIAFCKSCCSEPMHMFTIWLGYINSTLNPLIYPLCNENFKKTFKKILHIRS
The target in test [2] is Histamine H1 receptor (Rattus norvegicus, UniProt P31390). Kind of test: Effective concentration for agonism activity in relaxed rat aortic rings with intact endothelium, submaximally precontracted with 15.8 nM U-46,619. The test is classed as functional, tissue-based, Aorta.
Sequence of Histamine H1 receptor (Rattus norvegicus, UniProt P31390) (P31390 whole entry): as above
In another test the target is Histamine H3 receptor (Cavia porcellus, UniProt Q9JI35). Kind of test: Compound was evaluated for its antagonist affinity towards Histamine H3 receptor of guinea pig. The test is classed as functional. Conditions: read-out: pA2 (converted). Put shortly:
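Electrically stimulated guinea-pig ileal longitudinal muscle with myenteric plexus, isometric (7.5 mN). Cumulative (R)-α-methylhistamine curves were run with and without test compound (20 min), with 1 µM mepyramine present. Values were apparent pA2, or pD'2 where curves were depressed.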

For test [3], the target named is T1, Histamine H1 receptor (Cavia porcellus, UniProt P31389). Put plainly: Antagonism of guinea pig ileum contraction at 100 nM mepyramine. The class given is functional, tissue-based. Conditions: read-out: pA2 (converted). The method in brief: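 Guinea-pig whole ileal segments (2.0–2.5 cm), isotonic, preload 0.5 g, Tyrode's at 37 °C, 95% O2/5% CO2, with 0.1 µM atropine throughout. […] Apparent pA2 = −log c + log(r−1); full pA2 from Schild plot, slope fixed at 1.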
T1 sequence (P31389 whole entry): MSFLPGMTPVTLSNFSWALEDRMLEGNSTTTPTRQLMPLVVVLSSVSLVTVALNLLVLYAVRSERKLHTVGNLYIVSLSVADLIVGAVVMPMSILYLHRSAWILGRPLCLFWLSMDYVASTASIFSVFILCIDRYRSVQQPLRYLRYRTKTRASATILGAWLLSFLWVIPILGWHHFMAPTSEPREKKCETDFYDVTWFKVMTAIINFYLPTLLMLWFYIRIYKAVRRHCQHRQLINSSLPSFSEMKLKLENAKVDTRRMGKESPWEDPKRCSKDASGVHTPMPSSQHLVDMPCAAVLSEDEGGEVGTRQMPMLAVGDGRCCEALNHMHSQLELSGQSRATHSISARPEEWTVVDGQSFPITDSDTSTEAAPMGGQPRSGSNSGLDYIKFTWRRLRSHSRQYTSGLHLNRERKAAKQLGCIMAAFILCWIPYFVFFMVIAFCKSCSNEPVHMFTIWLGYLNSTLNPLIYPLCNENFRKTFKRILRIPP

The target in the next test is Histamine H2 receptor (Cavia porcellus, UniProt P47747). Put plainly: Compound was evaluated for its antagonist affinity towards Histamine H2 receptor of guinea pig. The class given is functional. Conditions: read-out: pA2 (converted).
Sequence of Histamine H2 receptor (P47747 whole entry): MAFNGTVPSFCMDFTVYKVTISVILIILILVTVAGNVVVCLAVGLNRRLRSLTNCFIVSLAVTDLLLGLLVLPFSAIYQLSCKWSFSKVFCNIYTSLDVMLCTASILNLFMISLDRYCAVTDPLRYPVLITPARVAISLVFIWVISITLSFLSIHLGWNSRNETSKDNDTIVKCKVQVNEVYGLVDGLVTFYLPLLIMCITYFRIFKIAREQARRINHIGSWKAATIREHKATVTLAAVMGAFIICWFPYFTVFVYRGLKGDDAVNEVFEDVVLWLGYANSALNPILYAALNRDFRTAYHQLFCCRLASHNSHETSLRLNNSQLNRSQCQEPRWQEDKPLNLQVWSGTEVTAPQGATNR
Test [4] addresses Histamine H1 receptor (Cavia porcellus) (UniProt P31389). Kind of test: Negative logarithm of receptor dissociation constant Kp was reported in guinea pig ileum whole segment. The test is classed as functional, tissue-based. Put shortly: (§1)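 Guinea-pig ileum (0.1 µM atropine, 37 °C Tyrode's). […] Where several partial-agonist concentrations were used, the overall value comes from a Kaumann-Marano plot with slope constrained to unity.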

The target in test [5] is T1, Histamine H1 receptor. Kind of test: Effective concentration for agonism activity in endothelium-denuded guinea pig aortic segment. The class given is functional, tissue-based, Aorta. Put shortly: (§2)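 Guinea-pig thoracic aortic rings (2–4 mm), endothelium rubbed off, isometric (10 mN), modified Krebs-Henseleit (1.80 mM Ca2+), 37 °C. Cimetidine, corticosterone and cocaine (30 µM each), prazosin and yohimbine (0.3 µM each) and propranolol (0.1 µM) were present. […] The pEC50 shift was corrected using untreated control preparations.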

The target of test [6] is T1, Histamine H1 receptor. Kind of test: Effective concentration for agonist activity in guinea pig ileum whole segment. The test is classed as functional, tissue-based.
The target of test [7] is Muscarinic acetylcholine receptor M3 (Cavia porcellus, UniProt Q8VH26). Kind of test: Compound was evaluated for its antagonist affinity towards Muscarinic acetylcholine receptor M3 of guinea pig. The class given is functional. Conditions: read-out: pA2 (converted). The method in brief: (§3)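 Functional antagonism assays in guinea-pig tissues, each run with 1 µM mepyramine present: M3 (whole ileum), β1 (right atrium), 5-HT1B (iliac artery), 5-HT3 (quiescent ileal longitudinal muscle with myenteric plexus). Results are given as apparent pA2, or pD'2 when only curve depression occurred.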
Sequence of Muscarinic acetylcholine receptor M3 (Q8VH26 whole entry): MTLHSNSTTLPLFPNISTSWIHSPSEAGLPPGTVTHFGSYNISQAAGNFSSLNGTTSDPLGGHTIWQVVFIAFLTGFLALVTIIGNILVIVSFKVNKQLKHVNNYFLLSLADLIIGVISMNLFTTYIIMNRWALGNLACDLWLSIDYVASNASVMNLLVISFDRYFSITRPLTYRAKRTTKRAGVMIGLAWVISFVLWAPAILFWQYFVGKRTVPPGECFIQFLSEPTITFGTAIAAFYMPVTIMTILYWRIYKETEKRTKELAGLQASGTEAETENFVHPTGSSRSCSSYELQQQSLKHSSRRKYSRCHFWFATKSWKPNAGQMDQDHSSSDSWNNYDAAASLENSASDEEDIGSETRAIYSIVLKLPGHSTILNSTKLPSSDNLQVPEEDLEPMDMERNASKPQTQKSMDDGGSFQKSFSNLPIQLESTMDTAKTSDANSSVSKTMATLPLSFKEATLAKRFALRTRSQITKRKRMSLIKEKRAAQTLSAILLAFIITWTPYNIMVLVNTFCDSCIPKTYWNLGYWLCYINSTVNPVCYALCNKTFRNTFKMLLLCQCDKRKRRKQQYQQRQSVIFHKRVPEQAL

In test [8] the target is Histamine H1 receptor (Rattus norvegicus) (UniProt P31390). Put plainly: Compound was evaluated for mepyramine antagonism effects in rat aorta (relaxation) at a mepyramine concentration of 100 nM. The settings on record: read-out: pA2 (converted).
Target sequence in this assay (P31390 whole entry, looked up): as the sequence (P31390 whole entry) above
Test [9] deals with Serotonin 3 (5-HT3) receptor. Kind of test: Compound was evaluated for its antagonist affinity towards 5-hydroxytryptamine 3 receptor of guinea pig. The test is classed as functional, Cavia porcellus. Put shortly: as §3
The species entered for another test is Cavia porcellus. Kind of test: Mepyramine concentration required to antagonise histaprodifens compound induced effects in guinea pig or rat assays. The class given is functional, organism-based.
In test [10] the target is Histamine H1 receptor (Cavia porcellus) (UniProt P31389). Put plainly: concentration of mepyramine was determined. The class given is functional.
Sequence of Histamine H1 receptor (Cavia porcellus) (P31389 whole entry): as the sequence (P31389 whole entry) above
Test [11] has the same target. Put plainly: Negative logarithm of receptor dissociation constant Kp was reported. The class given is functional. Put shortly: as §1
For test [12] the target is unchanged. Put plainly: Intrinsic activity was reported at a concentration of 10 uM. The test is classed as functional.
For test [13] the target is unchanged. Put plainly: Intrinsic activity was reported in endothelium-denuded guinea pig(pre contracted with PGF-2 alpha) at a concentration of 10 uM. The test is classed as functional. The method in brief:
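Endothelium-denuded guinea-pig aortic rings, set up as in the contraction assay, challenged twice with PGF2α (10 µM). Rings were precontracted with a threshold PGF2α level (usually 0.4–1.5 µM, 10–20% of the 10 µM response).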

Test [14] shares this target. Kind of test: Intrinsic activity was reported in guinea pig ileal whole segment. The test is classed as functional.
The target is the same in test [15]. Put plainly: Relative potency was recorded in endothelium-denuded guinea pig; value ranges from 5.68 to 5.93. The class given is functional. The method in brief: as §2
For test [16], the target named is Histamine H1 receptor (Rattus norvegicus) (UniProt P31390). Put plainly: The compound was evaluated for intrinsic activity i.e. maximum histamine controls relative to contraction evoked by 10 uM PGF2-alpha in relaxed rat aortic rings. The class given is functional, tissue-based. The settings on record: Aorta.
Target sequence in this assay (P31390 whole entry): as the sequence (P31390 whole entry) above
The target is the same in test [17]. Put plainly: Relative potency was recorded in relaxed rat aortic rings; value ranges from […] to […]. The test is classed as functional, tissue-based. Conditions: Aorta.
Target sequence in this assay (P31390 whole entry): as above
The target of test [18] is Histamine H1 receptor (Cavia porcellus) (UniProt P31389). Put plainly: pA2 was recorded in endothelium-denuded guinea pig(pre contracted with PGF-2 alpha).value ranges from 5.66 to 6.19.
For test [19] the target is unchanged. Kind of test: Intrinsic activity was reported in guinea pig ileum whole segment. The test is classed as functional, tissue-based.
Test [20] shares this target. Kind of test: Relative potency in guinea pig ileum whole segment; value ranges from 0.4 to 0.6. The class given is functional, tissue-based.
Test [21] has as its target T2, Alpha-1D adrenergic receptor (Rattus norvegicus, UniProt P23944).
T2 sequence (P23944 whole entry): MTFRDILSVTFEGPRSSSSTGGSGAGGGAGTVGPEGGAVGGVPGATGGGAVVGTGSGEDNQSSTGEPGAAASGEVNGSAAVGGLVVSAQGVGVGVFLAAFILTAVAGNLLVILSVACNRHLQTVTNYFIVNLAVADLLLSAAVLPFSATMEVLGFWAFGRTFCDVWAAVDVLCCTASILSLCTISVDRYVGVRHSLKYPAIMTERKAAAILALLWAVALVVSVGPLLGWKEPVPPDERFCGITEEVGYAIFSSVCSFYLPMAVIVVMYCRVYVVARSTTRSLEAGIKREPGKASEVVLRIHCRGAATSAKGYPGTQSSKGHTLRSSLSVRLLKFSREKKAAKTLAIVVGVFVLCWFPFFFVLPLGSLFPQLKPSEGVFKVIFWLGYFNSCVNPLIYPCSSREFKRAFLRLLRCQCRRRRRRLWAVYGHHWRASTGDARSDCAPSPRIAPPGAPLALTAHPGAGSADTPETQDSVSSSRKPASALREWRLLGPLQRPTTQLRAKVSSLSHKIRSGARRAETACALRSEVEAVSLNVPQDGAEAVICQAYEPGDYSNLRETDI
Put plainly: Compound was evaluated for its antagonist affinity towards Alpha-1D adrenergic receptor of rat. The test is classed as functional. Conditions: read-out: pA2 (converted). Put shortly:
(§4)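 Functional antagonism in rat tissues: α1D (thoracic aorta), 5-HT2A (tail artery), 5-HT4 (oesophageal tunica muscularis mucosae). Results are given as apparent pA2 from single-concentration rightward shifts, or pD'2 when only curve depression occurred.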

Test [22] deals with Beta-1 adrenergic receptor (Cavia porcellus, UniProt B0FL73). Kind of test: Compound was evaluated for its antagonist affinity towards Beta-1 adrenergic receptor of guinea pig. The class given is functional. Conditions: read-out: pA2 (converted). The method in brief:
as §3

For test [23], the target named is T1, Histamine H1 receptor. Put plainly: Compound was evaluated for mepyramine antagonism effects in guinea pig aorta (contraction) at a mepyramine concentration of 100 nM. The test is classed as functional, tissue-based. Conditions: read-out: pA2 (converted). Put shortly:
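Guinea-pig aortic rings with endothelium damaged, isometric (10 mN), 37 °C Krebs-Henseleit. Agonist curves were run with mepyramine (100 nM, about 60 min) after threshold PGF2α precontraction. Apparent pA2 = −log c + log(r−1).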

Test [24] has as its target T1, Histamine H1 receptor. Put plainly: Effective concentration for agonism activity in Endothelium-Denuded guinea pig aortic segment. The class given is functional, tissue-based, Aorta. Put shortly: as §2
In test [25] the target is 5-hydroxytryptamine receptor 2A (Rattus norvegicus, UniProt P14842). Put plainly: Compound was evaluated for its antagonist affinity towards 5-hydroxytryptamine 2A receptor of rat. The class given is functional. The settings on record: read-out: pA2 (converted). The method in brief: as §4
Sequence of 5-hydroxytryptamine receptor 2A (P14842 whole entry): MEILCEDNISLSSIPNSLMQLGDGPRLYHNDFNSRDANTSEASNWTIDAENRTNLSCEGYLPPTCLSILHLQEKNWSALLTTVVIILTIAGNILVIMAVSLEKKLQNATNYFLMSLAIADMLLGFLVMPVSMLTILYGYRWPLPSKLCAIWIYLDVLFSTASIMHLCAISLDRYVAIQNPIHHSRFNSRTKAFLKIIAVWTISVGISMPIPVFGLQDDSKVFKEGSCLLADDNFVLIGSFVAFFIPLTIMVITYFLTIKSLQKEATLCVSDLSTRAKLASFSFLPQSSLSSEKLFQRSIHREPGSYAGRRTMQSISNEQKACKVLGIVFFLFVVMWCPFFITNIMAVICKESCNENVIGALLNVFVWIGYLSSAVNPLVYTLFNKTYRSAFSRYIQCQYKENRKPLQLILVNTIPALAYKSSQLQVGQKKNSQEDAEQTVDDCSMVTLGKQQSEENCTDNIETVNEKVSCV
Test [26] deals with 5-hydroxytryptamine receptor 4 (Rattus norvegicus, UniProt Q62758). Kind of test: Compound was evaluated for its antagonist affinity towards 5-hydroxytryptamine 4 receptor of rat. The class given is functional. The settings on record: read-out: pA2 (converted). Put shortly: as §4
Sequence of 5-hydroxytryptamine receptor 4 (Q62758 whole entry): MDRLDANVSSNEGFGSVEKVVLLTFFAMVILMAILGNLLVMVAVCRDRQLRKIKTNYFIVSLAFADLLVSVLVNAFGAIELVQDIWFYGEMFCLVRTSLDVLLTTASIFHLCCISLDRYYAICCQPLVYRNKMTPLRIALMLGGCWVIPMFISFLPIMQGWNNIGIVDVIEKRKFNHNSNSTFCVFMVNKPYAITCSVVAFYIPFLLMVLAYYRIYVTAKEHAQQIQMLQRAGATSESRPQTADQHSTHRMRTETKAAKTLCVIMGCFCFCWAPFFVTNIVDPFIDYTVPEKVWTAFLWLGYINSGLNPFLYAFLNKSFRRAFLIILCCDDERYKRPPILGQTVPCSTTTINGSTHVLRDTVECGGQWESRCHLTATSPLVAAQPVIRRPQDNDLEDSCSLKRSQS
Test [27] deals with 5-hydroxytryptamine receptor 1B (Cavia porcellus). Put plainly: Compound was evaluated for its antagonist affinity towards 5-hydroxytryptamine 1B receptor of guinea pig. The settings on record: read-out: pA2 (converted).

“And” between values parts separate entries of the source, which are not always exact repeats. Identical values can stand only once.

Sequence of Histamine H3 receptor (Q9JI35 whole entry): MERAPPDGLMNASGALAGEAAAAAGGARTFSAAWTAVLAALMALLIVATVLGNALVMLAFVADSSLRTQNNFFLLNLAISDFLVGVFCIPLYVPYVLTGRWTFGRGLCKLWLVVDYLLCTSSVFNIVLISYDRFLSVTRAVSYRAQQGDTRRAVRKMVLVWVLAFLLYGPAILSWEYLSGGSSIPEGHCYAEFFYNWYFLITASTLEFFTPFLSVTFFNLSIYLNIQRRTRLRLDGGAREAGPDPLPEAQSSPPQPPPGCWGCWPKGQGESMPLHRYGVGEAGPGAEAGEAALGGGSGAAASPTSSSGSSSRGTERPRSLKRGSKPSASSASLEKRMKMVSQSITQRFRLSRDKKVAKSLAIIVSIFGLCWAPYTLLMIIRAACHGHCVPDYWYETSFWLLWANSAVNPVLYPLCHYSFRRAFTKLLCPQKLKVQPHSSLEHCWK
Sequence of Beta-1 adrenergic receptor (B0FL73 whole entry): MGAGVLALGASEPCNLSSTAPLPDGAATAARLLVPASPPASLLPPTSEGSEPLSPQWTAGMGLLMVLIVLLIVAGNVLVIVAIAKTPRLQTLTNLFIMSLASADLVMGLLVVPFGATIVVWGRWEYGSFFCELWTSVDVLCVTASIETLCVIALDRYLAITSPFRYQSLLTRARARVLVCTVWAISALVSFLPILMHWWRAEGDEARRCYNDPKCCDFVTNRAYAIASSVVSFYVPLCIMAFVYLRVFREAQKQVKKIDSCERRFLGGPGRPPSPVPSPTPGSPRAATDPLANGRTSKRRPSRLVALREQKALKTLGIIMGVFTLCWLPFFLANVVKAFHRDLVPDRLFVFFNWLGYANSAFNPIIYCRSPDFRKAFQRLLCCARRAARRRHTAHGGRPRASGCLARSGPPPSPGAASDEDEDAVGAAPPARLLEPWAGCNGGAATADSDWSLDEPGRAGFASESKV

Turning to `c1ccc(C(CCc2nc(CCNC3CC3)c[nH]2)c2ccccc2)cc1`, in [1], the Emax is 56 and 62. In addition, the EC50 at Histamine H1 receptor [2] is 355 nM; at Histamine H1 receptor [5], 2290 nM; on Histamine H1 receptor [6], 148 nM. For the same molecule, the Kb on Histamine H3 receptor is above 501 nM; on Histamine H1 receptor [3], 1.41 nM and 2.14 nM; at Histamine H2 receptor it was 20000 nM; in test [7], 933 nM; in test [8] it was 5.75 nM. Also, the pKp in test [4] was determined as 6.17.

Turning to `CNCCc1c[nH]c(CCC(c2ccccc2)c2ccccc2)n1`, in [9], the pA2 is below 5.8. Moreover, the Concentration in the test listed under Cavia porcellus is 0.1 µM; in test [10], 0.003 µM and 0.005 µM. The molecule also returned an Emax in test [1] of 55. Besides, the pKp in test [4] is 6.45.

In [11], `NCCc1c[nH]c(CCCC(c2ccccc2)c2ccccc2)n1` showed a pKp of 5.94. The Emax in test [12] turned out to be 0; in [13], 0; in [14], 2; in test [16] it was 0. For the same molecule, the pA2 was determined as 5.8 in test [15], 5.72 in [17] and 5.92 in [18].

In [11], `NCCc1c[nH]c(CC(c2ccccc2)c2ccccc2)n1` came in with a pKp of 3.87. This molecule also had an Emax in test [19] of 50. Further, the Relative potency in test [20] amounted to 0.5. The EC50 on Histamine H1 receptor [6] is 40700 nM.

For the molecule `CN(C)CCc1c[nH]c(CCC(c2ccccc2)c2ccccc2)n1`, the pA2 in [9] is below 5.8. Also, the Kb was 7760 nM in test [21]; 26300 nM in test [22]; above 1580 nM at Histamine H3 receptor; 2.51 nM on Histamine H1 receptor [23]; 0.776 nM and 1.38 nM at Histamine H1 receptor [3]; 26300 nM on Histamine H2 receptor. Besides, the Kb is 1150 nM in test [7]; 3720 nM in test [25]; above 1580 nM in test [26]; above 31600 nM in [27]; 10.5 nM in [8]. For the same molecule, the Emax in test [1] is 51 and 55. Also, the concentration for a half-maximal effect (EC50) is 170 nM at Histamine H1 receptor [2], 120 nM at Histamine H1 receptor [24], 832 nM at Histamine H1 receptor [5] and 83.2 nM on Histamine H1 receptor [6]. The pKp in test [4] turned out to be 6.4.

With `CCNCCc1c[nH]c(CCC(c2ccccc2)c2ccccc2)n1`, the Emax in test [1] was 44 and 47; in [19], 89. Also, the EC50 at Histamine H1 receptor [2] is 646 nM; on Histamine H1 receptor [6], 302 nM. Further, the Kb is above 1000 nM on Histamine H3 receptor, 1.55 nM on Histamine H1 receptor [3] (in the assay text read “at 5 nM mepyramine” for “at 100 nM mepyramine”), 31600 nM at Histamine H2 receptor and 1020 nM in test [7]. The same molecule showed a pKp in test [4] of 5.75.

Broadly, the EC50 is the concentration needed to bring the measured effect to its halfway point. A word on the pA2: it is the negative logarithm of the molar antagonist concentration that doubles the agonist concentration needed for the same response.
